Measurements gathered from unrelated publications.
Target: Serine/threonine-protein kinase Nek9 (NEK9, Homo sapiens, UniProt Q8TD19)
Residues used in one study (Q8TD19 1-979): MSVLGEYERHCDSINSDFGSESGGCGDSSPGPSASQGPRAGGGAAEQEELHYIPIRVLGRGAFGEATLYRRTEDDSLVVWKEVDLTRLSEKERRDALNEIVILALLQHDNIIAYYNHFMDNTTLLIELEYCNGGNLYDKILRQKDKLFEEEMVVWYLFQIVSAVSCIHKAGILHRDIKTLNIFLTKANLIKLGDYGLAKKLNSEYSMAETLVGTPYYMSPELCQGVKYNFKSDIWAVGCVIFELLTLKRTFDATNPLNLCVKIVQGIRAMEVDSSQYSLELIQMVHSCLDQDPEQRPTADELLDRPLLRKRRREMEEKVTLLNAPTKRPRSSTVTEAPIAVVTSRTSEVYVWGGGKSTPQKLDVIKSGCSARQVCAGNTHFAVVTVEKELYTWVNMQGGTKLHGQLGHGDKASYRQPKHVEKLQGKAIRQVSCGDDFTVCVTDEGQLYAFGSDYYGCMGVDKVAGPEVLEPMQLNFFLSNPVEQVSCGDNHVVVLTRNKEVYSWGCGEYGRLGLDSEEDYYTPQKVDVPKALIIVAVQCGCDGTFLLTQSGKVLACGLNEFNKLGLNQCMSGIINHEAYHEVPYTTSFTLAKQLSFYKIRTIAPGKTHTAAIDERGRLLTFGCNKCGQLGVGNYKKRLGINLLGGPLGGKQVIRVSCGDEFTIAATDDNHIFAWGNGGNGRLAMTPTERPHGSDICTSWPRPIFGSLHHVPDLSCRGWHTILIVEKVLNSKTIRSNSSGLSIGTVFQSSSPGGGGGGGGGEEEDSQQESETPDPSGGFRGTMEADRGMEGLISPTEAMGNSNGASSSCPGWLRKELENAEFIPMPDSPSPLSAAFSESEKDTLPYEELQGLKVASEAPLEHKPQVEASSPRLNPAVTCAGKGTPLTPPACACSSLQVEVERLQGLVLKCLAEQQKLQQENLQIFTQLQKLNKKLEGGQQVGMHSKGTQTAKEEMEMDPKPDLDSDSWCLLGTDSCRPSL

CN1CC(Oc2cnc(C#N)cc2-c2ccn3nc(NC(=O)C4CC4)cc3c2)C1  inhibition (enzyme activity, inhibitor; 1 µM): -3%
O=C(NCc1ncc(C(F)(F)F)cc1Cl)c1ccc2c(c1)C1(CCS(=O)(=O)CC1)[C@H](C1CC1)N2S(=O)(=O)c1ccc(F)cc1  remaining binding (cell-free assay, competition with immobilised ligand; 1 µM): 100%
Clc1ccc(Nc2nnc(Cc3ccncc3)c3ccccc23)cc1  remaining signal (cell-free assay; 0.5 µM): 98.4%
CS(=O)(=O)c1cc(C2(NC(=O)c3cncc4c3cnn4-c3ccc(F)cc3)CC2)ccn1  remaining binding (cell-free assay, competition with immobilised ligand; 1 µM): 100%
CS(=O)(=O)CCNCc1ccc(-c2ccc3ncnc(Nc4ccc(OCc5cccc(F)c5)c(Cl)c4)c3c2)o1  remaining signal (cell-free assay; 0.5 µM): 100%
O=c1nc(-c2ccccn2)sc2ccccc12  remaining binding (binding, competition with immobilised ligand; 1 µM): 96%
Cc1ccc(NC(=O)c2ccc(C)c(C(F)(F)F)c2)cc1C#Cc1nn(C2CCC(O)CC2)c2ncnc(N)c12 (stereo not drawn)  remaining signal (cell-free assay; 10 µM): 59%
Nc1ncnc2occ(-c3ccc(NC(=O)Nc4cc(C(F)(F)F)ccc4F)cc3)c12  remaining signal (cell-free assay, inhibitor; 20 µM): 1.6%
CNC(=O)c1cc(Oc2ccc(NC(=O)Nc3ccc(Cl)c(C(F)(F)F)c3)cc2)ccn1  remaining signal (cell-free assay; 0.5 µM): 95.4%
COc1cc2ncnc(Nc3ccc(Oc4ccccc4)c(C)c3C)c2cc1OC  inhibition (enzyme activity, inhibitor; 1 µM): 5%
CCOc1cc(-c2nncn2C)ccc1Nc1ncc2cc(C)nc(NCC(C)(C)C)c2n1  inhibition (enzyme activity, inhibitor, FRET; 1 µM): < 15%
O=C1Nc2ccc(Cl)cc2C1=Cc1cc(Cl)c(O)c(Cl)c1  remaining signal (cell-free assay; 0.5 µM): 103%
Nc1c(C(=O)NCc2ccc(C(=O)NCCCC3CCCCC3)cc2)cnn1-c1ccccc1  remaining binding (cell-free assay, competition with immobilised ligand; 0.1 µM): 100%
CC(C)(C)c1nc2c(s1)c1nc(N)ncc1c1ccc(NS(=O)(=O)c3c(F)cccc3F)c(F)c12  remaining activity (enzyme activity, inhibitor, radiometric; 1 µM): 96%
O=C(Nc1cnn(-c2csc(C(=O)NC3COC3)c2)c1)Nc1c(F)cccc1Cl  remaining activity (enzyme activity, inhibitor; 5 µM): 88.4%
COc1cc(Cl)c(C(=O)N[C@@H](CN[C@H]2CC[C@@H](N)CC2)Cc2ccc(C#N)cc2)cc1-c1ccc(CN[C@H](C)c2ccc(C)cc2)o1  remaining activity (enzyme activity, inhibitor; 1 µM): 127%
CNCc1ccccc1-c1csc([C@H](C)Nc2nc(C)nc3cc(OC)c(OC)cc23)c1  remaining binding (cell-free assay, competition with immobilised ligand; 1 µM): 100%
Cc1ccc(C(=O)Nc2ccc(CN3CCN(C)CC3)c(C(F)(F)F)c2)cc1C#Cc1cnc2cccnn12  remaining activity (enzyme activity, inhibitor; 23.5 nM): 100%
